Experimental data reported in ChEMBL document CHEMBL4130512, “Design, synthesis and biological evaluation of novel α-hederagenin derivatives with anticancer activity” (Eur J Med Chem, 2017).

Assays:
KB = assay: Antiproliferative activity against human KB cells assessed as cell viability at 10 uM after 72 hrs by MTT assay relative to control; assay type: functional; details: read-out: Activity
Outline: (§1)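 Single-concentration MTT screen. Log-phase cells in DMEM with 10% FCS were treated for 72 h in 96-well plates. After MTT and DMSO, absorbance was read at 570 nm. Viability was calculated relative to control as mean ± SD of three independent experiments.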

MKN-45 = assay: Antiproliferative activity against human MKN45 cells assessed as cell viability at 10 uM after 72 hrs by MTT assay relative to control; assay type: functional; details: MKN-45, 72 h, read-out: Activity; outline: as §1

Row | Compound | viability at 10 µM (KB) [%] | viability at 10 µM (MKN-45) [%]
1 | CC1(C)CC[C@]2(C(=O)OCc3ccccc3)CC[C@]3(C)C(=CC[C@@H]4[C@@]5(C)CCC(=O)[C@@](C)(COC(=O)CCCCO[N+](=O)[O-])[C@@H]5CC[C@]43C)[C@@H]2C1 | 60 | 54
2 | CC1(C)CC[C@]2(C(=O)OCc3ccccc3)CC[C@]3(C)C(=CC[C@@H]4[C@@]5(C)Cc6nccnc6[C@@](C)(COC(=O)CCC(=O)OCCc6ccc(OCCO[N+](=O)[O-])cc6)[C@@H]5CC[C@]43C)[C@@H]2C1 | 50 | 93
3 | CC1(C)CC[C@]2(C(=O)OCc3ccccc3)CC[C@]3(C)C(=CC[C@@H]4[C@@]5(C)CCC(=O)[C@@](C)(COC(=O)c6ccccc6C(=O)Nc6cccc(N)c6)[C@@H]5CC[C@]43C)[C@@H]2C1 | 62 | 93
4 | CC1(C)CC[C@]2(C(=O)OCc3ccccc3)CC[C@]3(C)C(=CC[C@@H]4[C@@]5(C)CCC(=O)[C@@](C)(COC(=O)CCC(=O)Nc6ccc(N)cc6)[C@@H]5CC[C@]43C)[C@@H]2C1 | 51 | 92
5 | CC1(C)CC[C@]2(C(=O)OCc3ccccc3)CC[C@]3(C)C(=CC[C@@H]4[C@@]5(C)CCC(=O)[C@@](C)(COC(=O)CCC(=O)Nc6ccccc6N)[C@@H]5CC[C@]43C)[C@@H]2C1 | 50 | 99
6 | CC1(C)CC[C@]2(C(=O)OCc3ccccc3)CC[C@]3(C)C(=CC[C@@H]4[C@@]5(C)CCC(=O)[C@@](C)(COC(=O)c6ccccc6C(=O)O)[C@@H]5CC[C@]43C)[C@@H]2C1 | 51 | 40
7 | CC1(C)CC[C@]2(C(=O)OCc3ccccc3)CC[C@]3(C)C(=CC[C@@H]4[C@@]5(C)CCC(=O)[C@@](C)(COC(=O)c6ccccc6C(=O)OCCc6ccc(OCCO[N+](=O)[O-])cc6)[C@@H]5CC[C@]43C)[C@@H]2C1 | 67 | 89
8 | CC1(C)CC[C@]2(C(=O)OCc3ccccc3)CC[C@]3(C)C(=CC[C@@H]4[C@@]5(C)CCC(OC(=O)CCCCO[N+](=O)[O-])[C@@](C)(COC(=O)CCCCO[N+](=O)[O-])[C@@H]5CC[C@]43C)[C@@H]2C1 (stereo partly drawn) | 58 | 97
9 | CC1(C)CC[C@]2(C(=O)OCc3ccccc3)CC[C@]3(C)C(=CC[C@@H]4[C@@]5(C)CCC(=O)[C@@](C)(COC(=O)CCC(=O)Oc6ccc(CCO[N+](=O)[O-])cc6)[C@@H]5CC[C@]43C)[C@@H]2C1 | 53 | 100
10 | CC1(C)CC[C@]2(C(=O)OCc3ccccc3)CC[C@]3(C)C(=CC[C@@H]4[C@@]5(C)CC/C(=N\O)[C@@](C)(CO)[C@@H]5CC[C@]43C)[C@@H]2C1 | 76 | 64
11 | CC1(C)CC[C@]2(C(=O)OCc3ccccc3)CC[C@]3(C)C(=CC[C@@H]4[C@@]5(C)Cc6nccnc6[C@@](C)(COC(=O)c6ccccc6C(=O)OCCc6ccc(OCCO[N+](=O)[O-])cc6)[C@@H]5CC[C@]43C)[C@@H]2C1 | 55 | 84
12 | CC1(C)CC[C@]2(C(=O)OCc3ccccc3)CC[C@]3(C)C(=CC[C@@H]4[C@@]5(C)Cc6nccnc6[C@@](C)(CO)[C@@H]5CC[C@]43C)[C@@H]2C1 | 75 | 77
13 | CC1(C)CC[C@]2(C(=O)OCc3ccccc3)CC[C@]3(C)C(=CC[C@@H]4[C@@]5(C)Cc6nccnc6[C@@](C)(COC(=O)CCC(=O)Oc6ccc(CCO[N+](=O)[O-])cc6)[C@@H]5CC[C@]43C)[C@@H]2C1 | 69 | 100
14 | CC1(C)CC[C@]2(C(=O)OCc3ccccc3)CC[C@]3(C)C(=CC[C@@H]4[C@@]5(C)Cc6nccnc6[C@@](C)(COC(=O)CCCCCO[N+](=O)[O-])[C@@H]5CC[C@]43C)[C@@H]2C1 | 63 | 84
